Assay results: ChEMBL document CHEMBL4665832, “Benzylidene thiazolidinediones: Synthesis, in vitro investigations of antiproliferative mechanisms and in vivo efficacy determination in combination with Imatinib” (Bioorg Med Chem Lett, 2020)
Blank lines part the entries; values can stand above or below the compound they belong to. Calls of active or inactive are those of the source. No cut-off for these calls is given here.

Tests used:
K562 [1] = assay: Anticancer activity against human K562 cells assessed as cell growth inhibition at 1 uM by MTT assay relative to control; type: functional; settings: read-out: GI
Outline: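 K562 cells given imatinib 1 µM or test compound 1 µM alone, or imatinib 1 µM plus test compound 1 µM. Proliferation read by MTT assay and expressed as % inhibition.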

[2] = Cytotoxicity against hepatocytes (unknown origin) assessed as cell growth by MTT assay relative to control; type: cell-based, Hepatocyte; design: concentration or dose not given beside the values
HOP-62 = assay: Antiproliferative activity against human HOP-62 cells assessed as cell growth inhibition; type: functional
Outline: (§1)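 Cell lines screened for growth inhibition and GI₅₀ derived. Each value is the mean of 3 independent experiments.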

PC-3 = assay: Antiproliferative activity against human PC-3 cells assessed as cell growth inhibition; type: functional; outline: as §1
MCF7 = assay: Antiproliferative activity against human MCF7 cells assessed as cell growth inhibition; type: functional; outline: as §1
K562 [3] = assay: Antiproliferative activity against human K562 cells assessed as cell growth inhibition; type: functional; outline: as §1
[4] = Antiproliferative activity against human GURAV cells assessed as cell growth inhibition; type: functional; outline: as §1
KB = assay: Antiproliferative activity against human KB cells assessed as cell growth inhibition; type: functional; outline: as §1
A549 = assay: Antiproliferative activity against human A549 cells assessed as cell growth inhibition; type: functional; outline: as §1
NCI-H226 = assay: Antiproliferative activity against human NCI-H226 cells assessed as cell growth inhibition; type: functional; outline: as §1
HL-60 = assay: Antiproliferative activity against human HL-60 cells assessed as cell growth inhibition; type: functional; outline: as §1
Jurkat = assay: Antiproliferative activity against human Jurkat cells assessed as cell growth inhibition; type: functional; outline: as §1
MOLT-4 = assay: Antiproliferative activity against human MOLT-4 cells assessed as cell growth inhibition; type: functional; outline: as §1
U-937 = assay: Antiproliferative activity against human U-937 cells assessed as cell growth inhibition; type: functional; outline: as §1
K562 [5] = assay: Cell cycle arrest in human K562 cells assessed as accumulation at G0/G1 phase at 5 uM measured after 24 hrs by flow cytometry analysis; type: functional, cell-based
Outline: (§2)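 K562 cells exposed to 5 µM for 24 h, then cell-cycle phase distribution measured by flow cytometry. Untreated cells served as negative control and DMSO as vehicle control. SEM of n = 3. Two-tailed Student's t-test, P < 0.05.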

K562 [6] = assay: Cell cycle arrest in human K562 cells assessed as accumulation at S phase at 5 uM measured after 24 hrs by flow cytometry analysis; type: functional, cell-based; outline: as §2
K562 [7] = assay: Cell cycle arrest in human K562 cells assessed as accumulation at G2/M phase at 5 uM measured after 24 hrs by flow cytometry analysis; type: functional, cell-based; outline: as §2
K562 [8] = assay: Cell cycle arrest in human K562 cells assessed as increase in cells accumulation at G0/G1 phase measured after 24 to 72 hrs by flow cytometry analysis; type: functional, cell-based; settings: dose microM 5-20, time hrs 24-72
Outline: (§3)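 K562 cells exposed to 5, 10 or 20 µM and sampled at 24, 48 and 72 h. Phase distribution (G0/G1, S, G2/M) measured by flow cytometry. Untreated and DMSO vehicle controls. SEM of n = 3. Two-tailed t-test, P < 0.05.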

K562 [9] = assay: Cell cycle arrest in human K562 cells assessed as decrease in cells accumulation at S phase measured after 24 to 72 hrs by flow cytometry analysis; type: functional, cell-based; settings: dose microM 5-20, time hrs 24-72; outline: as §3
K562 [10] = assay: Cell cycle arrest in human K562 cells assessed as decrease in cells accumulation at G2/M phase measured after 24 to 72 hrs by flow cytometry analysis; type: functional, cell-based; settings: dose microM 5-20, time hrs 24-72; outline: as §3
K562 [11] = assay: Cell cycle arrest in human K562 cells assessed as increase in cells accumulation at G0/G1 phase at 5 to 20 uM measured by flow cytometry analysis; type: functional, cell-based; settings: dose microM 5-20, time hrs 24-72, TDE = time-dependent effect; outline: as §3
K562 [12] = assay: Cell cycle arrest in human K562 cells assessed as decrease in cells accumulation at S phase at 5 to 20 uM measured by flow cytometry analysis; type: functional, cell-based; settings: dose microM 5-20, time hrs 24-72, TDE = time-dependent effect; outline: as §3
K562 [13] = assay: Cell cycle arrest in human K562 cells assessed as decrease in cells accumulation at G2/M phase at 5 to 20 uM measured by flow cytometry analysis; type: functional, cell-based; settings: dose microM 5-20, time hrs 24-72, TDE = time-dependent effect; outline: as §3
K562 [14] = assay: Downregulation of cyclin-D1 expression in human K562 cells at 10 to 20 uM measured after 48 to 72 hrs by Western blot analysis; type: functional, cell-based; settings: dose microM 10-20, time hrs 48-72
Outline: (§4)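 K562 cells treated at 10 or 20 µM for 24, 48 or 72 h. PCNA and cyclin D1 detected by Western blot, bands quantified and normalised to actin. Means of three separate experiments, SD, P < 0.05.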

K562 [15] = assay: Downregulation of PCNA expression in human K562 cells at 10 to 20 uM measured after 48 hrs by Western blot analysis; type: functional, cell-based; settings: dose microM 10-20, time 48.0 hrs; outline: as §4
K562 [16] = assay: Downregulation of PCNA expression in human K562 cells at 20 uM measured after 72 hrs by Western blot analysis; type: functional, cell-based; outline: as §4
K562 [17] = assay: Potentiation of imatinib-induced anticancer activity against human K562 cells assessed as cell growth inhibition at 1 uM by MTT assay (reference value: 71%); type: functional; settings: read-out: GI
[18] = Acute toxicity in po dosed mouse assessed as body weight loss; type: organism-based; settings: in vivo
Outline: (§5)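 Healthy mice were given oral doses that increased over the study period. Each higher dose was given only if the previous dose was well tolerated. All animals were monitored for body weight loss, behavioural changes and mortality to set the maximum tolerated dose.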

[19] = Acute toxicity in po dosed mouse assessed as mortality; type: organism-based; settings: in vivo; outline: as §5
[20] = Acute toxicity in po dosed mouse assessed as maximum tolerated dose; type: organism-based; settings: in vivo; outline: as §5
K562 [21] = assay: Potentiation of imatinib-induced antitumor activity against human K562 cells xenografted in mouse assessed as reduction in tumor volume at 100 mg/kg, ip administered for 30 days co-treated with imatinib at 100 mg/kg and measured every day for 30 days; type: functional, organism-based; settings: time 30.0 day
Outline: (§6)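 Mice implanted subcutaneously in the right rear flank with 6 × 10⁶ K562 cells/100 μl in 50% matrigel. Dosed intraperitoneally: compound alone 200 mg/kg, or compound 100 mg/kg plus imatinib 100 mg/kg; controls were imatinib 100 mg/kg and saline. Tumour volume tracked over time, n = 6. Dunnett's test against control.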

K562 [22] = assay: Antitumor activity against human K562 cells xenografted in mouse assessed as reduction in tumor volume at 200 mg/kg, ip administered for 30 days and measured every day for 30 days; type: functional, organism-based; settings: time 30.0 day; outline: as §6
K562 [23] = assay: Downregulation of cyclin-D1 expression in human K562 cells at 10 to 20 uM measured after 24 hrs by Western blot analysis; type: functional, cell-based; settings: dose microM 10-20, time 24.0 hrs; outline: as §4
K562 [24] = assay: Downregulation of PCNA expression in human K562 cells at 10 to 20 uM measured after 24 hrs by Western blot analysis; type: functional, cell-based; settings: dose microM 10-20, time 24.0 hrs; outline: as §4

Structure (SMILES): Cc1ccc(NC(=O)c2ccc(CN3CCN(C)CC3)cc2)cc1Nc1nccc(-c2cccnc2)n1 [IMATINIB]
inhibition of growth at 1 µM (K562 [1]): 71%

GI50 (PC-3): 86.6 µM
GI50 (MCF7): 55.1 µM
GI50 (K562 [3]): 23.4 µM
GI50 (KB): 32.1 µM
Structure (SMILES): O=C(COc1ccc(/C=C2\SC(=O)NC2=O)cc1)Nc1ccc(Br)cc1
viability [2]: > 70%
GI50 (HOP-62): 45.4 µM
GI50 [4]: 54.4 µM

GI50 (A549): 46.9 µM
GI50 (NCI-H226): 26.5 µM
Structure (SMILES): O=C(COc1ccc(/C=C2\SC(=O)NC2=O)cc1)Nc1nc2ccccc2s1
viability [2]: > 70%

GI50 (PC-3): > 100 µM
GI50 (MCF7): 72.5 µM
GI50 (K562 [3]): 29.5 µM
GI50 (KB): > 100 µM
Structure (SMILES): O=C(COc1ccc(/C=C2\SC(=O)NC2=O)cc1)Nc1ccc([N+](=O)[O-])cc1
viability [2]: > 70%
GI50 (HOP-62): > 100 µM
GI50 [4]: > 100 µM

GI50 (PC-3): > 100 µM
GI50 (MCF7): 61.8 µM
GI50 (K562 [3]): 19.6 µM
GI50 (KB): 99.6 µM
Structure (SMILES): Cc1ccc(NC(=O)COc2ccc(/C=C3\SC(=O)NC3=O)cc2)cc1Cl
viability [2]: > 70%
GI50 (HOP-62): > 100 µM
GI50 [4]: 71.4 µM

GI50 (PC-3): > 100 µM
GI50 (MCF7): 74.5 µM
GI50 (K562 [3]): 17.6 µM
GI50 (KB): > 100 µM
Structure (SMILES): O=C(COc1ccc(/C=C2\SC(=O)NC2=O)cc1)Nc1ccccc1
viability [2]: > 70%
GI50 (HOP-62): > 100 µM
GI50 [4]: 57 µM

Structure (SMILES): O=C(COc1ccc(/C=C2\SC(=O)NC2=O)cc1)Nc1ccc(F)cc1F
viability [2]: > 70%
GI50 (HOP-62): > 100 µM
GI50 (PC-3): > 100 µM
GI50 (MCF7): 65.8 µM
GI50 (K562 [3]): 0.9 µM
GI50 [4]: 61.4 µM
GI50 (KB): > 100 µM
GI50 (HL-60): 47.8 µM
GI50 (Jurkat): 34.6 µM
GI50 (MOLT-4): 40.3 µM
GI50 (U-937): 35.6 µM
Activity (K562 [5]): Active
Activity (K562 [6]): Active
Activity (K562 [7]): Active
Activity (K562 [8]): Dose-dependent effect
Activity (K562 [9]): Dose-dependent effect
Activity (K562 [10]): Dose-dependent effect
Activity (K562 [11]): Tde
Activity (K562 [12]): Tde
Activity (K562 [13]): Tde
inhibition (K562 [14]): Active
inhibition (K562 [15]): inactive
inhibition (K562 [16]): Active
inhibition of growth at 1 µM (K562 [1]): 62%
inhibition of growth at 1 µM (K562 [17]): 79%
Activity [18]: Non-Toxic
Activity [19]: Non-Toxic
MTD [20]: 2000 mg/kg
Activity (K562 [21]): Active
Activity (K562 [22]): Active
inhibition (K562 [23]): inactive
inhibition (K562 [24]): inactive

GI50 (PC-3): > 100 µM
GI50 (MCF7): 54.6 µM
GI50 (K562 [3]): 9.6 µM
GI50 (KB): > 100 µM
GI50 (HL-60): 61.1 µM
GI50 (Jurkat): 59.9 µM
GI50 (MOLT-4): 53.5 µM
GI50 (U-937): 63.9 µM
Structure (SMILES): O=C(COc1ccc(/C=C2\SC(=O)NC2=O)cc1)Nc1ccc(F)cc1
viability [2]: > 70%
GI50 (HOP-62): 68 µM
GI50 [4]: 56.8 µM

GI50 (PC-3): > 100 µM
GI50 (MCF7): 57.3 µM
GI50 (K562 [3]): 23.1 µM
GI50 (KB): > 100 µM
Structure (SMILES): O=C(COc1ccc(/C=C2\SC(=O)NC2=O)cc1)Nc1c(F)cc(Br)cc1F
viability [2]: > 70%
GI50 (HOP-62): 75.2 µM
GI50 [4]: 64.1 µM

GI50 (A549): > 100 µM
GI50 (NCI-H226): 82.1 µM
Structure (SMILES): O=C1NC(=O)/C(=C/c2ccc(OCC(=O)N3c4ccccc4Sc4ccccc43)cc2)S1
viability [2]: > 70%

Structure (SMILES): O=C(COc1ccc(/C=C2\SC(=O)NC2=O)cc1)Nc1ncc([N+](=O)[O-])s1
viability [2]: > 70%

GI50 (PC-3): > 100 µM
GI50 (MCF7): 66.8 µM
GI50 (K562 [3]): 20.7 µM
GI50 (KB): > 100 µM
Structure (SMILES): Cc1cc(Br)ccc1NC(=O)COc1ccc(/C=C2\SC(=O)NC2=O)cc1
viability [2]: > 70%
GI50 (HOP-62): > 100 µM
GI50 [4]: 69.7 µM

Structure (SMILES): O=C(COc1ccc(/C=C2\SC(=O)NC2=O)cc1)Nc1ccccn1
viability [2]: > 70%
